{"data": "Published values gathered from unrelated publications", "target": "Dual specificity protein kinase CLK3 (CLK3, Homo sapiens, UniProt P49761)", "note": "Protocols differ between the studies behind these lines."}
{"Structure (SMILES)": "COc1cc2c(N3CCN(C(=O)Nc4ccc(OC(C)C)cc4)CC3)ncnc2cc1OCCCN1CCCCC1", "test": "cell-free assay", "conditions": "0.5 µM", "quantity": "remaining signal", "value": "93.4%"}
{"Structure (SMILES)": "C[C@@]1(Cc2ccc(C#N)cc2)C(=O)N(c2cc(Cl)cc(Cl)c2)c2ncc(C(=O)NC3(c4nc(C5CCC5)no4)CC3)n21", "test": "cell-free assay, competition with immobilised ligand", "conditions": "1 µM", "quantity": "remaining binding", "value": "100%"}
{"Structure (SMILES)": "CC(C)(C)c1nc2c(s1)c1nc(N)ncc1c1ccc(NS(=O)(=O)c3c(F)cccc3F)c(F)c12", "test": "enzyme activity, inhibitor, radiometric", "conditions": "1 µM", "quantity": "remaining activity", "value": "82%"}
{"Structure (SMILES)": "COc1cc(Nc2c(C#N)cnc3cc(OCCCN4CCN(C)CC4)c(OC)cc23)c(Cl)cc1Cl", "test": "cell-free assay", "conditions": "0.5 µM", "quantity": "remaining signal", "value": "94.9%"}
{"Structure (SMILES)": "Cn1c2c(Cl)c(Cl)ccc2c2cc(N)[nH]c(=O)c21", "test": "thermal stability, DSF", "conditions": "10 µM", "quantity": "ΔTm", "value": "0.6 °C"}
{"Structure (SMILES)": "Nc1ncnc2occ(-c3ccc(NC(=O)Nc4cc(C(F)(F)F)ccc4F)cc3)c12", "test": "cell-free assay, inhibitor", "conditions": "20 µM", "quantity": "remaining signal", "value": "54%"}
{"Structure (SMILES)": "Cn1c2c(c3ccc(Cl)c(Cl)c31)C(C#N)C(C)(C)NC2=O (stereo not drawn)", "test": "thermal stability, DSF", "conditions": "10 µM", "quantity": "ΔTm", "value": "1.9 °C"}
{"Structure (SMILES)": "O=C1Nc2ccc(Cl)cc2C1=Cc1cc(Cl)c(O)c(Cl)c1", "test": "cell-free assay", "conditions": "0.5 µM", "quantity": "remaining signal", "value": "90.9%"}
{"Structure (SMILES)": "O=C(Nc1cnn(-c2csc(C(=O)NC3COC3)c2)c1)Nc1ccccc1Cl", "test": "enzyme activity, inhibitor", "conditions": "5 µM", "quantity": "remaining activity", "value": "120%"}
{"Structure (SMILES)": "O=C(NC[C@@H]1[C@H]2CN(C(=O)OCc3cc(C(F)(F)F)cc(C(F)(F)F)c3)C[C@@H]12)c1ccc2[nH]nnc2c1", "test": "cell-free assay, competition with immobilised ligand", "conditions": "1 µM", "quantity": "remaining binding", "value": "78%"}
{"Structure (SMILES)": "O=C1NC(=O)c2cc(Nc3ccc(F)cc3)c(Nc3ccc(F)cc3)cc21", "test": "cell-free assay", "conditions": "0.5 µM", "quantity": "remaining signal", "value": "93.7%"}
{"Structure (SMILES)": "O=C(O)[C@@H]1[C@@H](Cn2nnc3ccccc3c2=O)CC[C@H]1C(=O)c1ccc(OCCC2CCOCC2)cc1", "test": "cell-free assay, competition with immobilised ligand", "conditions": "1 µM", "quantity": "remaining binding", "value": "91%"}
{"Structure (SMILES)": "O=C(Nc1cnn(-c2csc(C(=O)NC3COC3)c2)c1)Nc1c(F)cccc1Cl", "test": "enzyme activity, inhibitor", "conditions": "5 µM", "quantity": "remaining activity", "value": "93.5%"}
{"Structure (SMILES)": "CCN(CC)CCNC(=O)c1c(C)[nH]c(/C=C2\\C(=O)Nc3ccc(F)cc32)c1C", "test": "enzyme activity, inhibitor", "conditions": "0.3 µM", "quantity": "inhibition", "value": "-1%"}
{"Structure (SMILES)": "CN1CCN(c2cnc3c(C4CCN(C(=O)c5ccc(OC(F)(F)F)cc5N)CC4)ncnc3c2)CC1", "test": "cell-free assay, competition with immobilised ligand", "conditions": "1 µM", "quantity": "remaining binding", "value": "100%"}
{"Structure (SMILES)": "CCN1/C(=C/C(C)=O)Sc2ccc(OC)cc21", "test": "cell-free assay", "conditions": "0.5 µM", "quantity": "remaining signal", "value": "95%"}
{"Structure (SMILES)": "Cc1ccc(Nc2nccc(N(C)c3ccc4c(C)n(C)nc4c3)n2)cc1S(N)(=O)=O", "test": "enzyme activity, inhibitor", "conditions": "10 µM", "quantity": "inhibition", "value": "32%"}
{"Structure (SMILES)": "COc1cc2ncnc(Nc3ccc(Oc4ccccc4)c(C)c3C)c2cc1OC", "test": "enzyme activity, inhibitor", "conditions": "1 µM", "quantity": "inhibition", "value": "-3%"}
{"Structure (SMILES)": "C[C@@H]1CN(c2cc(-c3nn(C)c4ccc(OC5(C)CC5)cc34)ncn2)C[C@H](C)O1", "test": "cell-free assay, competition with immobilised ligand", "conditions": "1 µM", "quantity": "remaining binding", "value": "98%"}
{"Structure (SMILES)": "CCOc1cc(-c2nncn2C)ccc1Nc1ncc2cc(C)nc(NCC(C)(C)C)c2n1", "test": "enzyme activity, inhibitor, FRET", "conditions": "1 µM", "quantity": "inhibition", "value": "< 15%"}
{"Structure (SMILES)": "Cc1cc(NC(=O)c2cccc3cc(-c4cccc5[nH]nc(N)c45)ccc23)ccc1F", "test": "enzyme activity, inhibitor", "conditions": "0.1 µM", "quantity": "activity vs control", "value": "97%"}
{"Structure (SMILES)": "COc1ccc2c(O[C@@H]3C[C@H]4C(=O)N[C@]5(C(=O)O)CC5/C=C\\CCCCC[C@H](NC(=O)OC5CCCC5)C(=O)N4C3)cc(-c3csc(NC(=O)C(C)C)n3)nc2c1C (stereo partly drawn)", "test": "cell-free assay, competition with immobilised ligand", "conditions": "1 µM", "quantity": "remaining binding", "value": "100%"}
{"Structure (SMILES)": "N#CC1c2c([nH]c3c(Cl)c(Cl)ccc23)C(=O)NC12CCCCC2 (racemic)", "test": "thermal stability, DSF", "conditions": "10 µM", "quantity": "ΔTm", "value": "2.1 °C"}
{"Structure (SMILES)": "CN1CC(Oc2cnc(C#N)cc2-c2ccn3nc(NC(=O)C4CC4)cc3c2)C1", "test": "enzyme activity, inhibitor", "conditions": "1 µM", "quantity": "inhibition", "value": "-5%"}
{"Structure (SMILES)": "CC(C)(O)[C@H]1CC[C@H](Nc2ccc3ncc(-c4cccc(C(F)(F)F)c4)n3n2)CC1", "test": "enzyme activity, inhibitor", "conditions": "1 µM", "quantity": "remaining activity", "value": "59.3%"}
{"Structure (SMILES)": "CN(C)C(=O)Cn1cc(-c2nc([C@@](C)(c3ccc(-c4cnc(N)nc4)cc3)C3CC3)no2)cn1", "test": "cell-free assay, competition with immobilised ligand", "conditions": "1 µM", "quantity": "remaining binding", "value": "100%"}
{"Structure (SMILES)": "Cn1c2c(c3ccc(Cl)c(Cl)c31)C(C#N)C1(CCNCC1)NC2=O (racemic)", "test": "thermal stability, DSF", "conditions": "10 µM", "quantity": "ΔTm", "value": "2.2 °C"}
{"Structure (SMILES)": "CCC(=N\\O)/C(C)=C/c1ccc(F)cc1", "test": "cell-free assay, competition with immobilised ligand", "conditions": "1 µM", "quantity": "remaining binding", "value": "73%"}
{"Structure (SMILES)": "Cn1c2c(c3ccc(Cl)c(Cl)c31)C(C#N)C1(CCCCC1)NC2=O (racemic)", "test": "thermal stability, DSF", "conditions": "10 µM", "quantity": "ΔTm", "value": "0.4 °C"}
{"Structure (SMILES)": "CNC(=O)c1cc(Oc2ccc(NC(=O)Nc3ccc(Cl)c(C(F)(F)F)c3)cc2)ccn1", "test": "enzyme activity, inhibitor", "conditions": "10 µM", "quantity": "inhibition", "value": "13%"}
